Assay results taken from ChEMBL document CHEMBL3046030, “Implementation of bio-fungicides and seed treatment in organic rice cv. KDML 105 farming” (2009).

Columns and labels:
Assay type in all cases: functional
Aspergillus niger [1] = assay: Antifungal activity against Aspergillus niger assessed as inhibition of spore germination at 1% after 24 hr by compound microscopy
Rhizoctonia solani [2] = assay: Antifungal activity against Rhizoctonia solani assessed as mycelial growth inhibition after 96 hr by agar overlay method
Outline: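 Agar overlay on PDA with extract or oil at 0.10, 0.25, 0.50 and 1.00% v/v. A 5 mm plug from a 7-day R. solani culture was incubated 96 h at 25±2°C, colony diameter was measured, and % inhibition versus untreated control was calculated in four replicates. IC50 was derived by regression of % inhibition against concentration.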

Aspergillus flavus [3] = assay: Antifungal activity against Aspergillus flavus assessed as inhibition of spore germination at 0.5% after 24 hr by compound microscopy
Aspergillus flavus [4] = assay: Antifungal activity against Aspergillus flavus assessed as inhibition of spore germination at 1% after 24 hr by compound microscopy
Fusarium verticillioides [5] = assay: Antifungal activity against Fusarium verticillioides assessed as inhibition of spore germination at 0.5% after 24 hr by compound microscopy
Outline: (§1)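 Spores were raised by growing the fungus 3 days at 25±2°C in aqueous PDA, rinsing the mycelium three times in distilled water, and holding it 2 more days. The suspension was adjusted to about 10^6 cfu/mL by hemacytometer and spread on slides carrying a thin PDA layer. An open watch glass held plant extract or essential oil (0.10–1.00% v/v), or sterile water as control. Slides were sealed in moist dishes for 24 h at 25±2°C. Encysted spores were counted at x100, and % inhibition was calculated against control.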

Fusarium verticillioides [6] = assay: Antifungal activity against Fusarium verticillioides assessed as mycelial growth inhibition after 96 hr by agar overlay method
Outline: (§2)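 Agar overlay method: plant extract or essential oil was mixed into PDA at 0.10, 0.25, 0.50 and 1.00% v/v. A 5 mm plug from a 7-day culture was placed upside down on each plate and incubated 96 h at 25±2°C. Colony diameter was compared with an untreated control as % inhibition = (C−T)/C×100, using four replicates averaged. IC50 was derived by regression of the concentration–response curve.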

Fusarium verticillioides [7] = assay: Antifungal activity against Fusarium verticillioides assessed as inhibition of spore germination at 1% after 24 hr by compound microscopy; outline: as §1
Nigrospora [8] = assay: Antifungal activity against Nigrospora sp. assessed as mycelial growth inhibition at 1% after 96 hr by agar overlay method; outline: as §2
Alternaria solani [9] = assay: Antifungal activity against Alternaria solani assessed as inhibition of spore germination at 0.5% after 24 hr by compound microscopy; outline: as §1
Nigrospora [10] = assay: Antifungal activity against Nigrospora sp. assessed as mycelial growth inhibition after 96 hr by agar overlay method; outline: as §2
Fusarium verticillioides [11] = assay: Antifungal activity against Fusarium verticillioides assessed as inhibition of spore germination at 0.10% after 24 hr by compound microscopy; outline: as §1
Curvularia [12] = assay: Antifungal activity against Curvularia sp. assessed as inhibition of spore germination at 0.10% after 24 hr by compound microscopy
Rhizoctonia solani [13] = assay: Antifungal activity against Rhizoctonia solani assessed as inhibition of spore germination at 0.25% after 24 hr by compound microscopy
Outline: (§3)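 R. solani grown 3 days at 25±2°C in aqueous PDA, rinsed three times with distilled water, then held 2 days to induce spores. Suspension set to about 10^6 cfu/mL by hemacytometer and spread on a thin PDA layer on slides. Watch glass held extract/oil (0.10–1.00% v/v) or sterile water control. Moist sealed chamber, 24 h, 25±2°C; encysted spores counted at x100; % inhibition versus control.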

Curvularia [14] = assay: Antifungal activity against Curvularia sp. assessed as mycelial growth inhibition at 1% after 96 hr by agar overlay method; outline: as §2
Rhizoctonia solani [15] = assay: Antifungal activity against Rhizoctonia solani assessed as mycelial growth inhibition at 1% after 96 hr by agar overlay method
Outline: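 PDA containing plant extract or essential oil (0.10–1.00% v/v) was used for the agar overlay. A 5 mm plug from a 7-day-old R. solani culture was placed upside down, then incubated 96 h at 25±2°C. Colony diameter was measured against a simultaneous untreated control, and inhibition was calculated as [(C−T)/C]×100. Four replicates were averaged.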

Curvularia [16] = assay: Antifungal activity against Curvularia sp. assessed as mycelial growth inhibition after 96 hr by agar overlay method; outline: as §2
Curvularia [17] = assay: Antifungal activity against Curvularia sp. assessed as inhibition of spore germination at 1% after 24 hr by compound microscopy
Aspergillus niger [18] = assay: Antifungal activity against Aspergillus niger assessed as mycelial growth inhibition after 96 hr by agar overlay method; outline: as §2
Aspergillus flavus [19] = assay: Antifungal activity against Aspergillus flavus assessed as mycelial growth inhibition at 1% after 96 hr by agar overlay method; outline: as §2
Fusarium verticillioides [20] = assay: Antifungal activity against Fusarium verticillioides assessed as mycelial growth inhibition at 1% after 96 hr by agar overlay method; outline: as §2
Alternaria solani [21] = assay: Antifungal activity against Alternaria solani assessed as inhibition of spore germination at 0.10% after 24 hr by compound microscopy; outline: as §1
Aspergillus flavus [22] = assay: Antifungal activity against Aspergillus flavus assessed as inhibition of spore germination at 0.25% after 24 hr by compound microscopy
Alternaria solani [23] = assay: Antifungal activity against Alternaria solani assessed as inhibition of spore germination at 1% after 24 hr by compound microscopy; outline: as §1
Curvularia [24] = assay: Antifungal activity against Curvularia sp. assessed as inhibition of spore germination at 0.25% after 24 hr by compound microscopy
Aspergillus niger [25] = assay: Antifungal activity against Aspergillus niger assessed as inhibition of spore germination at 0.25% after 24 hr by compound microscopy
Aspergillus flavus [26] = assay: Antifungal activity against Aspergillus flavus assessed as mycelial growth inhibition after 96 hr by agar overlay method; outline: as §2
Alternaria solani [27] = assay: Antifungal activity against Alternaria solani assessed as mycelial growth inhibition at 1% after 96 hr by agar overlay method; outline: as §2
Aspergillus niger [28] = assay: Antifungal activity against Aspergillus niger assessed as mycelial growth inhibition at 1% after 96 hr by agar overlay method; outline: as §2
Alternaria solani [29] = assay: Antifungal activity against Alternaria solani assessed as mycelial growth inhibition after 96 hr by agar overlay method; outline: as §2
Rhizoctonia solani [30] = assay: Antifungal activity against Rhizoctonia solani assessed as inhibition of spore germination at 0.5% after 24 hr by compound microscopy; outline: as §3
Aspergillus niger [31] = assay: Antifungal activity against Aspergillus niger assessed as inhibition of spore germination at 0.5% after 24 hr by compound microscopy
Rhizoctonia solani [32] = assay: Antifungal activity against Rhizoctonia solani assessed as inhibition of spore germination at 0.10% after 24 hr by compound microscopy; outline: as §1
Bipolaris oryzae [33] = assay: Antifungal activity against Bipolaris oryzae assessed as mycelial growth inhibition after 96 hr by agar overlay method; outline: as §2
Rhizoctonia solani [34] = assay: Antifungal activity against Rhizoctonia solani assessed as inhibition of spore germination at 1% after 24 hr by compound microscopy; outline: as §3
Fusarium verticillioides [35] = assay: Antifungal activity against Fusarium verticillioides assessed as inhibition of spore germination at 0.25% after 24 hr by compound microscopy; outline: as §1
Aspergillus niger [36] = assay: Antifungal activity against Aspergillus niger assessed as inhibition of spore germination at 0.10% after 24 hr by compound microscopy
Aspergillus flavus [37] = assay: Antifungal activity against Aspergillus flavus assessed as inhibition of spore germination at 0.10% after 24 hr by compound microscopy
Curvularia [38] = assay: Antifungal activity against Curvularia sp. assessed as inhibition of spore germination at 0.5% after 24 hr by compound microscopy
Bipolaris oryzae [39] = assay: Antifungal activity against Bipolaris oryzae assessed as mycelial growth inhibition at 1% after 96 hr by agar overlay method; outline: as §2
Alternaria solani [40] = assay: Antifungal activity against Alternaria solani assessed as inhibition of spore germination at 0.25% after 24 hr by compound microscopy; outline: as §1
Curvularia [41] = assay: Antifungal activity against Curvularia sp. at 1%
Bipolaris oryzae [42] = assay: Antifungal activity against Bipolaris oryzae at 1%
Colletotrichum = assay: Antifungal activity against Colletotrichum sp. at 1%
Rhizoctonia solani [43] = assay: Antifungal activity against Rhizoctonia solani at 1%
Rhizoctonia solani [44] = assay: Antifungal activity against Rhizoctonia solani at 0.25%
Aspergillus niger [45] = assay: Antifungal activity against Aspergillus niger at 1%
Alternaria solani [46] = assay: Antifungal activity against Alternaria solani at 0.25%
Aspergillus flavus [47] = assay: Antifungal activity against Aspergillus flavus at 1%
Aspergillus flavus [48] = assay: Antifungal activity against Aspergillus flavus at 0.25%
Aspergillus niger [49] = assay: Antifungal activity against Aspergillus niger at 0.25%
Nigrospora [50] = assay: Antifungal activity against Nigrospora sp. at 0.25%
Alternaria solani [51] = assay: Antifungal activity against Alternaria solani at 1%
Fusarium verticillioides [52] = assay: Antifungal activity against Fusarium verticillioides at 0.25%
Bipolaris oryzae [53] = assay: Antifungal activity against Bipolaris oryzae at 0.25%
Fusarium verticillioides [54] = assay: Antifungal activity against Fusarium verticillioides at 1%
Curvularia [55] = assay: Antifungal activity against Curvularia sp. at 0.25%
Nigrospora [56] = assay: Antifungal activity against Nigrospora sp. at 1%

O=C1C2CC=CCC2C(=O)N1SC(Cl)(Cl)Cl (stereo unspecified) [CAPTAN]
growth inhibition (GI) (Aspergillus niger [1]): 100%
growth inhibition (GI) (Rhizoctonia solani [2]): 13.78%
growth inhibition (GI) (Aspergillus flavus [3]): 100%
growth inhibition (GI) (Aspergillus flavus [4]): 100%
growth inhibition (GI) (Fusarium verticillioides [5]): 100%
growth inhibition (GI) (Fusarium verticillioides [6]): 12.28%
growth inhibition (GI) (Fusarium verticillioides [7]): 100%
growth inhibition (GI) (Nigrospora [8]): 6.97%
growth inhibition (GI) (Alternaria solani [9]): 100%
growth inhibition (GI) (Nigrospora [10]): 2.82%
growth inhibition (GI) (Fusarium verticillioides [11]): 100%
growth inhibition (GI) (Curvularia [12]): 100%
growth inhibition (GI) (Rhizoctonia solani [13]): 100%
growth inhibition (GI) (Curvularia [14]): 9.15%
growth inhibition (GI) (Rhizoctonia solani [15]): 17.06%
growth inhibition (GI) (Curvularia [16]): 8.45%
growth inhibition (GI) (Curvularia [17]): 100%
growth inhibition (GI) (Aspergillus niger [18]): 4.06%
growth inhibition (GI) (Aspergillus flavus [19]): 18.02%
growth inhibition (GI) (Fusarium verticillioides [20]): 23.39%
growth inhibition (GI) (Alternaria solani [21]): 100%
growth inhibition (GI) (Aspergillus flavus [22]): 100%
growth inhibition (GI) (Alternaria solani [23]): 100%
growth inhibition (GI) (Curvularia [24]): 100%
growth inhibition (GI) (Aspergillus niger [25]): 100%
growth inhibition (GI) (Aspergillus flavus [26]): 8.13%
growth inhibition (GI) (Alternaria solani [27]): 2.63%
growth inhibition (GI) (Aspergillus niger [28]): 13.95%
growth inhibition (GI) (Alternaria solani [29]): 4.6%
growth inhibition (GI) (Rhizoctonia solani [30]): 100%
growth inhibition (GI) (Aspergillus niger [31]): 100%
growth inhibition (GI) (Rhizoctonia solani [32]): 100%
growth inhibition (GI) (Bipolaris oryzae [33]): 1.11%
growth inhibition (GI) (Rhizoctonia solani [34]): 100%
growth inhibition (GI) (Fusarium verticillioides [35]): 100%
growth inhibition (GI) (Aspergillus niger [36]): 100%
growth inhibition (GI) (Aspergillus flavus [37]): 100%
growth inhibition (GI) (Curvularia [38]): 100%
growth inhibition (GI) (Bipolaris oryzae [39]): 21.1%
growth inhibition (GI) (Alternaria solani [40]): 100%

C=CCc1ccc(O)c(OC)c1 [EUGENOL]
inhibition (INH) (Curvularia [41]): 97.04%
inhibition (INH) (Bipolaris oryzae [42]): 100%
growth inhibition (GI) (Aspergillus niger [1]): 100%
growth inhibition (GI) (Aspergillus flavus [3]): 100%
growth inhibition (GI) (Aspergillus flavus [4]): 100%
growth inhibition (GI) (Fusarium verticillioides [5]): 100%
inhibition (INH) (Colletotrichum): 100%
growth inhibition (GI) (Fusarium verticillioides [7]): 100%
inhibition (INH) (Rhizoctonia solani [43]): 100%
inhibition (INH) (Rhizoctonia solani [44]): 100%
growth inhibition (GI) (Alternaria solani [9]): 65.68%
growth inhibition (GI) (Fusarium verticillioides [11]): 21.88%
inhibition (INH) (Aspergillus niger [45]): 100%
growth inhibition (GI) (Curvularia [12]): 44.94%
growth inhibition (GI) (Rhizoctonia solani [13]): 100%
inhibition (INH) (Alternaria solani [46]): 100%
inhibition (INH) (Aspergillus flavus [47]): 100%
inhibition (INH) (Aspergillus flavus [48]): 44.22%
growth inhibition (GI) (Curvularia [17]): 100%
inhibition (INH) (Aspergillus niger [49]): 70.58%
inhibition (INH) (Nigrospora [50]): 50.04%
growth inhibition (GI) (Alternaria solani [21]): 14.41%
growth inhibition (GI) (Aspergillus flavus [22]): 65.6%
inhibition (INH) (Alternaria solani [51]): 100%
growth inhibition (GI) (Alternaria solani [23]): 100%
growth inhibition (GI) (Curvularia [24]): 85.39%
inhibition (INH) (Fusarium verticillioides [52]): 100%
growth inhibition (GI) (Aspergillus niger [25]): 65.6%
growth inhibition (GI) (Rhizoctonia solani [30]): 100%
growth inhibition (GI) (Aspergillus niger [31]): 100%
growth inhibition (GI) (Rhizoctonia solani [32]): 93.53%
inhibition (INH) (Bipolaris oryzae [53]): 86.98%
growth inhibition (GI) (Rhizoctonia solani [34]): 100%
inhibition (INH) (Fusarium verticillioides [54]): 100%
inhibition (INH) (Curvularia [55]): 50.04%
growth inhibition (GI) (Fusarium verticillioides [35]): 74.11%
growth inhibition (GI) (Aspergillus niger [36]): 37.59%
inhibition (INH) (Nigrospora [56]): 98.23%
growth inhibition (GI) (Aspergillus flavus [37]): 54%
growth inhibition (GI) (Curvularia [38]): 100%
growth inhibition (GI) (Alternaria solani [40]): 24.16%
